Shown are actives, neighbours in structure and some others; about 5.1% of the full set was active somewhere.
STAT3 act: STAT3 signaling activation | activation (% of control), % at 5.6 µM | U3A cells, IL-6 STAT3-luciferase reporter, luminescence; 100% = signal with IL-6 EC80 alone | actives 0.91% (n = 190,000);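 active = activation above the screen-wide mean of compound activation plus 3 SD, cut at about 130% in these data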
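Detection: reporter luminescence signal / Assay system: STAT1-lacking human U3A cells, STAT3 luciferase reporter / Incubation: compound pre-incubation 1 h before IL-6, then 6 h stimulation at 37 °C / Control set: IL-6-only high control / Read-out: % activation relative to IL-6 control / Probe or stimulus: Interleukin-6, 33 ng/mL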
STAT1 act: activators of IFN-gamma induced STAT1 signaling. NIH 3T3 STAT1-luciferase reporter, luminescence; 100% = IFN-gamma alone, no compound. activation (% of control), % at 5.5 µM. actives 2.6% (n = 200,000);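 active = activation above the screen-wide mean activation plus 3 SD, cut at about 130% in these data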
STAT1 inh: inhibitors of IFN-gamma induced STAT1 signaling; inhibition, % at 5.5 µM; NIH 3T3 STAT1-luciferase reporter, luminescence; AID 920; actives 0.35% (n = 200,000);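 active = inhibition above a set limit, the mean inhibition across all tested compounds plus 3 SD, cut at about 34% in these data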
STAT3 inh: inhibitors of IL-6 induced STAT3 signaling; U3A cells, IL-6 STAT3-luciferase reporter, luminescence; host cell line lacks STAT1; inhibition, % at 5.5 µM; actives 0.89% (n = 190,000); AID 862;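 active = inhibition above the mean inhibition across all screened compounds plus 3 SD, cut at about 44% in these data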
APP 5'UTR act: activates APP 5'UTR luciferase reporter; SH-SY5Y APP 5'UTR luciferase reporter, luminescence; zero percent = DMSO vehicle wells; actives 1% (n = 190,000); activation, % at 2 µM;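 active = activation above a set limit, based on mean plus 3 SD of controls, cut at about 140% in these data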
NF-kB neuron act: compounds increasing NF-kB expression in human neuronal cells | NF-kB reporter expression; hits give high values | fold change at 12.5 µM | actives 1.6% (n = 190,000) | AID 1239; in the data active = fold change above about 3.3
STAT1 act conf: STAT1 activation, confirmation assay; shares compounds with STAT1 act; NIH 3T3 STAT1-luciferase reporter, IFN-gamma potentiation, luminescence; 100% = IFN-gamma EC80 alone, no compound; activation (% of control), % at 5.7 µM; actives 97% (n = 1,200);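 active = activation above a set limit carried over from the earlier primary STAT1 screen, cut at about 140% in these data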
NFkB act STAT1ct: activates NF-kappaB, counter-screen to STAT1 activators; actives 43% (n = 1,200); shares compounds with STAT1 act; activation (% of control), % at 5.7 µM; AID 1306; HEK293T NF-kB luciferase reporter, TNF-alpha stimulated, luminescence; 100% = TNF-alpha with vehicle only;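 active = activation above the mean of solvent-only control wells plus 3 SD, set per campaign, cut at about 130% in these data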;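 also: TNF-alpha given at a submaximal dose yielding about 80% of full reporter signal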
STAT3 act STAT1c: counter-screen for STAT1 activators: human STAT3 activation | shares compounds with STAT1 act | U3A cells STAT3-luciferase reporter, IL-6, luminescence; cells lack STAT1; 100 = IL-6 alone, no compound effect | activation (% of control), % at 5.7 µM | actives 46% (n = 1,200) | AID 1316;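 active = activation above the solvent-only control well mean plus 3 SD, set per plate batch, cut at about 110% in these data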;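 also: higher means more STAT3 reporter activation so hits are non-selective activators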
Of the large screens only hits and unclear results are named; the others gave an inactive call (follow-up assays come after a bar, where shown).

Cc1c(N/C(=N/S(=O)(=O)c2ccc(F)cc2)c2ccccc2)c(=O)n(-c2ccccc2)n1C	none
CC1c2c([nH]c3ccccc23)CCC1C(=O)O (stereo not drawn)	none
O=C(Nc1ccc2c(c1)CCC2)c1ccc(F)cc1	STAT1 act 174, APP 5'UTR act 197, NF-kB neuron act 8.5 | STAT1 act conf 233 | NFkB act STAT1ct inactive | STAT3 act STAT1c inactive
COc1ccc(CCN(Cc2nc3ccccc3c(=O)[nH]2)C(=O)C2CC2)cc1	none
COCCN(CCOC)c1ncnc2c1cnn2-c1ccc(Cl)cc1	none
CCn1nnnc1SCC(=O)Nc1ccc2c(c1)OCO2	none
CCOC(=O)N1CCN(C(=O)c2ccc3c(=O)n(Cc4ccccc4)c(=S)[nH]c3c2)CC1	none
Cc1cc(C)n2c(nc3ccccc32)c1C(=O)NCc1ccccc1	none
O=C(Nc1ccc2c(c1)CCC2)c1ccccc1	STAT1 act 181, APP 5'UTR act 172, NF-kB neuron act 8 | STAT1 act conf 237 | NFkB act STAT1ct inactive | STAT3 act STAT1c inactive
CCCC(=O)Nc1nc2ccc(C(=O)OCC)cc2s1	none
Cc1[nH]n(-c2cccc(Cl)c2)c(=O)c1C=NC12CN3CN(CN(C3)C1)C2	none
O=C(/C=C/c1cccc(F)c1)N1CCc2ccccc21	STAT1 act 199, APP 5'UTR act 200 | STAT1 act conf 238 | NFkB act STAT1ct inactive | STAT3 act STAT1c inactive
CCN(CC)c1ccc(/C=N/NC(=O)Nc2ccccc2)cc1	STAT1 act 162 (no result: NF-kB neuron act) | STAT1 act conf 173 | NFkB act STAT1ct 134 | STAT3 act STAT1c 123
Cc1cccnc1NC(=O)c1cc2ccccc2oc1=O	STAT1 act 156, APP 5'UTR act 176, NF-kB neuron act 4.2 | STAT1 act conf 191 | NFkB act STAT1ct inactive | STAT3 act STAT1c 117
Nc1c(-c2ccccc2)cnc2cc(-c3ccccc3)nn12	STAT1 act 158, APP 5'UTR act 290, NF-kB neuron act 4.8 | STAT1 act conf 276 | NFkB act STAT1ct 134 | STAT3 act STAT1c inactive
CC(=O)c1cnc2cc(-c3ccccc3)nn2c1C	STAT1 act 170 | STAT1 act conf 195 | NFkB act STAT1ct inactive | STAT3 act STAT1c inactive
COc1ccc2c(c1)oc(=O)c1cc(OC)ccc12	STAT1 act 153 (no result: STAT3 act, STAT3 inh) | STAT1 act conf 152 | NFkB act STAT1ct inactive | STAT3 act STAT1c inactive
Cc1ccccc1-c1ncc(CN2CCC(CO)(CCCc3ccccc3)CC2)cn1	none
O=C(Nc1ccc2c(c1)CCC2)c1cccs1	STAT1 act 157, NF-kB neuron act 6.2 | STAT1 act conf 198 | NFkB act STAT1ct 136 | STAT3 act STAT1c inactive
Cc1ccnc(NC(=O)Nc2ccc(Br)cc2Cl)c1	STAT1 act 168, APP 5'UTR act 165 | STAT1 act conf 257 | NFkB act STAT1ct inactive | STAT3 act STAT1c inactive
Cc1ccnc(NC(=O)c2sc3ccccc3c2Cl)c1	STAT1 act 165, APP 5'UTR act 148, NF-kB neuron act 3.6 | STAT1 act conf 130 | NFkB act STAT1ct inactive | STAT3 act STAT1c inactive
CCN(/C=N/c1sc2c(c1C#N)CCCCC2)CC	STAT1 act 158, NF-kB neuron act 4.2 | STAT1 act conf 182 | NFkB act STAT1ct 135 | STAT3 act STAT1c 125
CCc1ccc(NC(=O)c2ccc3ncsc3c2)cc1	STAT1 act 162, APP 5'UTR act 152, NF-kB neuron act 6.4 | STAT1 act conf 203 | NFkB act STAT1ct 138 | STAT3 act STAT1c inactive
C/C(=C\c1ccccc1)C(=O)Nc1nccs1	STAT1 act 154 | STAT1 act conf 163 | NFkB act STAT1ct inactive | STAT3 act STAT1c inactive
Cc1occc1C(=O)Nc1nnc(-c2cccs2)s1	STAT1 act 157 | STAT1 act conf 194 | NFkB act STAT1ct inactive | STAT3 act STAT1c 112
O=C1C=CC(O)(c2cc(=O)c3c(O)cc(O)cc3o2)C=C1	STAT1 act 162 | STAT1 act conf inactive | NFkB act STAT1ct 185 | STAT3 act STAT1c 131
NC(=O)CSc1nc2cc3c(cc2c(=O)n1CCCC(=O)NCc1ccc2c(c1)OCO2)OCO3	none
CC1CCc2nc(NC(=O)C3CCCO3)sc2C1 (stereo not drawn)	STAT1 act 161, APP 5'UTR act 172, NF-kB neuron act 3.5 | STAT1 act conf 189 | NFkB act STAT1ct inactive | STAT3 act STAT1c inactive
Cc1ccc(Cn2c(=O)c3ccccc3n3nc(C)cc23)cc1	none
Cc1noc(NS(=O)(=O)c2ccc(N/C=C/C(=O)c3cccnc3)cc2)c1C	none
O=C(Nc1nc2ccccc2s1)C1CCCO1 (stereo not drawn)	STAT1 act 151 | STAT1 act conf 166 | NFkB act STAT1ct inactive | STAT3 act STAT1c inactive
CCOc1ccc2nc(NC(=O)Nc3cccs3)sc2c1	STAT1 act 184, APP 5'UTR act 216, NF-kB neuron act 9.5 | STAT1 act conf 253 | NFkB act STAT1ct 149 | STAT3 act STAT1c 121
OCC1CCCN1C(=S)Nc1ccccc1 (stereo not drawn)	none
O=C(Nc1ccc2oc(-c3ccccc3)nc2c1)C1CCCO1 (stereo not drawn)	STAT1 act 155, APP 5'UTR act 147, NF-kB neuron act 3.6 | STAT1 act conf 182 | NFkB act STAT1ct 134 | STAT3 act STAT1c inactive
O=C(Nc1ncc(Cc2ccccc2)s1)C1COc2ccccc2O1 (stereo not drawn)	STAT1 act 184, APP 5'UTR act 164 | STAT1 act conf 192 | NFkB act STAT1ct inactive | STAT3 act STAT1c 114
C[C@@H](C(=O)OCn1nnc2ccccc2c1=O)N1C(=O)C2CCCCC2C1=O (stereo partly drawn)	none
CCOC(=O)N=Nc1c(O)n(CC(=O)OC)c2ccccc12	none
O=C(Nc1nc(-c2nc3ccccc3s2)cs1)C1CC1	STAT1 act 162, APP 5'UTR act 238, NF-kB neuron act 5.7 | STAT1 act conf 227 | NFkB act STAT1ct inactive | STAT3 act STAT1c 117
COC(=O)c1c(NC(=O)CSc2nnc3ccccn23)sc2c1CCC2	none
COc1ccc(Cn2c(C3CC3)nc3ccc(NC(=O)C4CC4)cc3c2=O)cc1	STAT1 act 209, APP 5'UTR act 173, NF-kB neuron act 8.4 | STAT1 act conf 294 | NFkB act STAT1ct 144 | STAT3 act STAT1c 124
CCOc1ccc(-n2c(N)c(-c3nc4ccccc4[nH]3)sc2=S)cc1	none
O=C(CN1CCN(c2ccc(F)cc2)CC1)NC(=O)NCc1ccco1	none

Screening data deposited in PubChem by several laboratories.
